NPY Y2 blocker – blocks the human neuropeptide Y Y2 receptor; P49146; NPY-Y2 expressing cells, antagonist mode; inhibition, % at 2.7 µM; hit rate 0.99% among 140,000;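 note: 0% = vehicle with agonist challenge and 100% = reference antagonist with challenge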
Target sequence (P49146 whole entry, looked up): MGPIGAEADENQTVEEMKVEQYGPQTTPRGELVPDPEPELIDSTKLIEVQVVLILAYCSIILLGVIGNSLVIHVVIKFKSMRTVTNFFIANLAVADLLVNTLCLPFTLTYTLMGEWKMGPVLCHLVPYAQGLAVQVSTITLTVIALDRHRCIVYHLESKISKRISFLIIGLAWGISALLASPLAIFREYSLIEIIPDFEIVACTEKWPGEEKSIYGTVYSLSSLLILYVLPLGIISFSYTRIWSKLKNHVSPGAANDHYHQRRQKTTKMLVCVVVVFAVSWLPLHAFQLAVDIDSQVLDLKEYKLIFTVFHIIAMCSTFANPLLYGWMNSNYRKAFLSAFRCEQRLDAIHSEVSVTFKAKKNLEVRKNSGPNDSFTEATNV
NPY2 pot ag – human NPY-Y2 potentiation or agonism, primary screen | activation, % at 3.6 µM | hit rate 0.45% among 220,000 | cells expressing NPY-Y2, potentiator/agonist read-out | P49146 | AID 1359; in the data active = activation above about 27%;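 note: cells stimulated with NPY near EC25 plus isoproterenol at EC100; 0% = vehicle plus submaximal agonist and 100% = vehicle plus saturating agonist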
NPY-Y1 antag – blocks the human neuropeptide Y Y1 receptor | inhibition, % at 3.6 µM | hit rate 1% among 200,000 | AID 1040 | HEK293-CNG Y1 cells, membrane potential fluorescence; NPY at EC95, then isoproterenol;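 active = inhibition above the campaign mean inhibition of all tested compounds plus 3 SD, cut at about 20% in these data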;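 note: 0% = DMSO wells given NPY plus isoproterenol and 100% = isoproterenol alone without NPY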
Target sequence (P25929 whole entry, looked up): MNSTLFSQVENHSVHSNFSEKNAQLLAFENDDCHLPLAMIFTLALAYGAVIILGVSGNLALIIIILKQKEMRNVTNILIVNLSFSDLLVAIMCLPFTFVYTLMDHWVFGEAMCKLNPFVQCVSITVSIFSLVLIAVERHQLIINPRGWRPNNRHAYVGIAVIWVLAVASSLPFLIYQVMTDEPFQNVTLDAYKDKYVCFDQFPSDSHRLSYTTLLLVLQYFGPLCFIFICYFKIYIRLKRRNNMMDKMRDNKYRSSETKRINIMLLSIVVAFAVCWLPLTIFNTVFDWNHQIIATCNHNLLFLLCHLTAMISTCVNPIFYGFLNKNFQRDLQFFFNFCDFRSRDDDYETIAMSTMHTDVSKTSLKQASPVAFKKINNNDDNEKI
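Assay system: HEK293 cells with Y1 receptor plus CNG channel | Probe or stimulus: NPY (25 nM), isoproterenol (1 µM), Ro 20-1724 (25 µM) | Timing: Compound incubation 1 h at room temperature, readout 45 min post-stimulation | Measured by: Membrane-potential fluorescent dye readout | Benchmarks: High control isoproterenol alone, low control NPY with isoproterenol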
NPY1 pot ag – human NPY-Y1 potentiation or agonism, primary screen; P25929; NPY-Y1 expressing cells, potentiator/agonist activation; activation, % at 3.6 µM; hit rate 0.37% among 220,000; in the data active = activation above about 33%, passing the limit was not always enough;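 note: cells stimulated with NPY at EC10 then isoproterenol at EC100; 0% = low agonist plus stimulus and 100% = saturating agonist plus stimulus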
NPY-Y1 ant conf – human NPY-Y1 antagonism, confirmation. shares compounds with NPY-Y1 antag. HEK293-CNG NPY-Y1, membrane potential fluorescence, cAMP; NPY challenge against isoproterenol-raised cAMP. inhibition, % at 3.6 µM. hit rate 21% among 1,200; in the data active = inhibition above about 20%;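 note: 0% = vehicle with agonist plus stimulus and 100% = stimulus alone without agonist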
NPY2 antag ctr – antagonizes human NPY-Y2, counter-screen to NPY-Y1 antagonists. shares compounds with NPY-Y1 antag. HEK293 NPY-Y2 CNG membrane potential fluorescence, antagonism; cells given NPY, then isoproterenol. inhibition, % at 3.6 µM. hit rate 28% among 1,200;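 note: 0% = DMSO with agonist challenge and 100% = reference antagonist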
Starred values were filed as active, the others as inactive; . = no result shown. Shown are actives, neighbours in structure and some others; about 1.8% of the full set was active somewhere. Cut-off read from the data, not from the text of the source, unless noted: active = inhibition above about 17%; inactive = the rest.

SMILES | NPY Y2 blocker | NPY2 pot ag | NPY-Y1 antag | NPY1 pot ag | NPY-Y1 ant conf | NPY2 antag ctr
CC(=O)Nc1ccc(NS(=O)(=O)c2ccc(C)cc2)c([N+](=O)[O-])c1 | . | 4.9 | 4.6 | 9.9 | . | .
Cc1ccc(CN2CC(C(=O)Nc3cccc(S(=O)(=O)N4CCCCC4)c3)CC2=O)cc1 (stereo not given) | -0.7 | -1.8 | -0.2 | -0.7 | . | .
N#CC1=C(Nc2ccccc2)SC=C(c2ccc(Cl)c(Cl)c2)N=C1N1CCOCC1 | 8.8 | -2.4 | 24.7* | -26.1 | 8.1 | 13.6
CCCCOc1ccccc1C1CC(=O)NC2=C1C(=O)CCC2 (stereo not given) | 3.2 | -7.9 | 44.0* | -13.2 | 9.7 | 21.5*
CC(C)N1C(=S)N(Cc2ccco2)C(=O)C1CC(=O)Nc1ccccc1 (stereo not given) | . | 4.1 | 74.2* | 7.0 | -0.7 | -1.3
O=C1CCC(C(=O)OCc2ccccc2)N1 (stereo not given) | 1.2 | -21.1 | 5.9 | 1.1 | . | .
CSc1ccc(Cl)c(C(=O)NCCOc2ccccc2)c1 | 4.5 | 7.3 | -0.6 | -8.2 | . | .
CCN(C(=O)c1ccc(C(C)(C)C)cc1)c1nnc(Cn2nnc3ccccc32)s1 | 4.5 | -64.2 | 31.1* | -99.1 | 40.5* | 16.4
O=C(c1ccc2c(c1)OCO2)C1CCCN(C2CCN(CCc3ccccc3)CC2)C1 (stereo not given) | . | -30.0 | 21.9* | -28.6 | 17.5 | 23.1*
CN(C)S(=O)(=O)c1cc(NC(=O)CN2CCCc3ccccc32)ccc1Cl | . | 7.6 | 71.2* | 18.6 | 0.7 | 2.8
CC(C)=NOc1nc(N(C)C)nc(N(C)C)n1 | 3.5 | 11.6 | -2.4 | -6.6 | . | .
N=c1n(CCN2CCCC2)c2ccccc2n1CC(O)c1ccco1 (stereo not given) | 3.7 | -4.3 | 4.9 | -9.5 | . | .
Cn1c(=O)c2c(ncn2CCC(=O)N/N=C/c2cccnc2)n(C)c1=O | . | 14.8 | . | -11.5 | . | .
Clc1cccc(Cl)c1CSc1nnc(/C=C/c2ccccc2)o1 | 16.0 | -39.2 | 23.3* | -40.0 | 15.8 | 16.2
Cc1ccc2c(c1)N(CC(=O)NC1CCC(C)CC1)C(=O)CO2 (stereo not given) | 4.5 | 1.1 | 3.9 | -10.9 | . | .
C/C(=N\Nc1ccc2nncn2n1)c1ccc(Br)s1 | . | -4.5 | . | -8.1 | . | .
Cc1ccccc1CN(C)C(C)C(=O)Nc1ccccc1F (stereo not given) | . | -16.3 | 22.7* | -1.5 | 16.7 | 7.8
Cn1cnnc1SCC(=O)c1ccc(O)c(O)c1 | . | -2.3 | -6.2 | 14.8 | . | .
Cc1cc(C)cc(OCc2nnc(SCC(=O)N3CCN(c4ccccc4)CC3)o2)c1 | 6.0 | -8.7 | 20.9* | -22.0 | 12.8 | 16.8
O=C(Cc1cccs1)N(CC1CCCO1)C1(C(=O)NC2CCCC2)CCCCC1 (stereo not given) | . | -9.7 | 36.3* | -17.2 | 14.3 | 8.5
O=c1[nH]nc(CNc2ccc(Cl)cc2Cl)c2ccccc12 | . | -13.2 | 24.5* | -35.4 | 16.4 | 25.4*
Cc1cc(C)nc(NS(=O)(=O)c2ccc(NC(=O)CSc3ncn[nH]3)cc2)n1 | . | 4.2 | 2.3 | 17.2 | . | .
O=S(=O)(c1ccc(Cl)cc1)N1CCC(O)(CN2CCN(Cc3ccccc3)CC2)CC1 | . | -1.9 | 1.9 | 3.1 | . | .
N#CCCN(C(=O)Nc1ccc(Cl)c(Cl)c1)c1ccccc1 | 3.1 | 14.5 | 0.0 | -22.5 | . | .
Cc1nn(Cc2ccccc2)c(C)c1NC(=O)CSc1n[nH]c(C)c1[N+](=O)[O-] | 0.3 | 14.7 | -3.7 | -10.9 | . | .
SMILES | NPY Y2 blocker | NPY2 pot ag | NPY-Y1 antag | NPY1 pot ag | NPY-Y1 ant conf | NPY2 antag ctr
O=C1CCC(C(=O)OCC(=O)C23CC4CC(CC(C4)C2)C3)N1 (stereo not given) | -0.5 | -1.7 | 23.4* | 22.1 | -2.2 | 0.6
CN1CCN(CCCC(=O)c2ccc(C3CCCC3)cc2)CC1 | 10.9 | -10.8 | 26.3* | -51.4 | 10.6 | 15.5
COc1cccc(C(C(=O)NC2CCCC2)N(CC2CCCO2)C(=O)Cc2cccs2)c1 (stereo not given) | . | -9.8 | 25.6* | 11.8 | 7.6 | 7.9
NC(=O)COC(=O)CSc1ccc2ccccc2c1 | . | -33.6 | 21.9* | -39.2 | 17.3 | 14.4
CCn1cc(C(=O)OCC(=O)Nc2c(C)cccc2C)c(=O)c2ccc(C)nc21 | . | 16.4 | 2.5 | -7.3 | . | .
CCOC(=O)c1c(CSc2ccc(C)cc2)n(C)c2cc(Br)c(O)c(CN(C)C)c12 | . | -99.6 | 74.8* | -78.1 | 60.1* | 72.4*
CCC(C)(C)n1nnnc1C(c1ccc(C)cc1)N1CCSCC1 (stereo not given) | 15.8 | -14.1 | 24.2* | 13.1 | 12.6 | 4.8
COC(=O)c1ccc(CN2CCC(CO)(Cc3ccccc3Cl)CC2)cc1 | . | 5.2 | 12.7 | 2.0 | . | .
COc1cc(NC2c3ccccc3C(=O)N2Cc2ccc3c(c2)OCO3)cc(OC)c1OC (stereo not given) | 15.3 | -20.6 | 22.7* | -7.1 | 15.8 | 7.3
CCN(CC)CCSc1nc2ccccc2c(=S)n1-c1ccccc1 | . | -29.8 | 57.1* | -50.1 | 20.1* | 23.7*
COC(=O)CNC(c1ccccc1)c1cc(Br)ccc1NS(=O)(=O)c1ccccc1 (stereo not given) | 16.6 | -2.6 | 26.7* | -31.0 | -1.3 | 3.5
COc1ccccc1C(=O)NNC(=O)c1ccc(NC(=O)C(C)C)cc1 | . | -5.0 | -2.9 | 5.8 | . | .
CCOC(=O)c1c(NC(=O)CN2CCN(C)CC2)sc(C(=O)Nc2ccccc2)c1C | . | -23.2 | 26.7* | -42.7 | 13.9 | 13.3
OC(CNCc1ccc2c(c1)OCO2)COc1ccc(F)cc1 (stereo not given) | . | -27.9 | . | -17.0 | . | .
O=C(NC1CCCCC1)c1ccc(S(=O)(=O)c2ccccc2)cc1 | . | -2.3 | 4.8 | 12.2 | . | .
O=C(NCCOCc1ccccc1)C(c1ccccc1)c1ccccc1 | . | -6.2 | 14.5 | -9.8 | . | .
CCOC(=O)c1c(C)noc1CP(=O)(c1ccccc1)c1ccccc1 | 16.6 | -13.2 | 31.4* | -22.0 | 15.7 | 8.8
CCc1nnc(NC(=O)C2CCCN(S(=O)(=O)c3ccc(OC)cc3)C2)s1 (stereo not given) | . | -11.9 | -3.4 | -2.1 | . | .
COc1ccc(-c2cc(-c3n[nH]c(=S)n3-c3cccc4ccccc34)[nH]n2)cc1 | . | -28.2 | 54.6* | -23.0 | 85.2* | 101.1*
CCC(=O)c1ccc(OCC(=O)OCC(=O)Nc2sccc2C(N)=O)cc1 | . | -5.8 | -0.5 | -1.2 | . | .
COc1ccc(OC)c(C2=Nn3c(nnc3-c3cc(OC)c(OC)c(OC)c3)SC2)c1 | 6.1 | -14.3 | 27.1* | -33.9 | 23.6* | 28.7*
Nc1nc(N2CCN(C/C=C/c3ccccc3)CC2)nc2ccccc12 | 8.6 | 10.6 | 21.9* | -22.3 | 15.2 | 3.1
CC(/C=N/NC(=O)c1n[nH]c2c1CCC2)=C\c1ccccc1 | 4.8 | -28.4 | 21.5* | -15.9 | 7.0 | 17.4*
CCN1C(=O)c2ccc(C(=O)NCc3ccc4c(c3)OCO4)cc2C1=O | 2.8 | -4.9 | 25.6* | -24.9 | 4.7 | 7.8

Bioassay records as filed in PubChem.
